Data set [1] concerns Rattus norvegicus. Briefly: Antiischemic stroke activity in Sprague-Dawley rat middle cerebral artery occlusion-induced ischemia-reperfusion injury model assessed as decrease in infarct size at 0.2 mg/kg, icv as nanoparticle measured after 72 hrs by TTC staining-based assay. Format: functional, organism-based. A digest of the protocol:
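Male Sprague-Dawley rats (250-280 g), n = 7 per group. Nanoparticle-loaded drug (0.2 mg/kg) or isovolumetric saline or vehicle (polymer:DMSO:distilled water 50 mg:1 mL:3 mL) given by intracerebroventricular injection 2 h before MCAO. Filament occlusion for 2 h, then 72 h reperfusion. Brain slices stained with TTC at 37 °C for 30 min, photographed, and infarct area quantified by image analysis.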

Data set [2] concerns the target T1, Nuclear factor erythroid 2-related factor 2 (Rattus norvegicus) (UniProt O54968).
T1 sequence (whole entry): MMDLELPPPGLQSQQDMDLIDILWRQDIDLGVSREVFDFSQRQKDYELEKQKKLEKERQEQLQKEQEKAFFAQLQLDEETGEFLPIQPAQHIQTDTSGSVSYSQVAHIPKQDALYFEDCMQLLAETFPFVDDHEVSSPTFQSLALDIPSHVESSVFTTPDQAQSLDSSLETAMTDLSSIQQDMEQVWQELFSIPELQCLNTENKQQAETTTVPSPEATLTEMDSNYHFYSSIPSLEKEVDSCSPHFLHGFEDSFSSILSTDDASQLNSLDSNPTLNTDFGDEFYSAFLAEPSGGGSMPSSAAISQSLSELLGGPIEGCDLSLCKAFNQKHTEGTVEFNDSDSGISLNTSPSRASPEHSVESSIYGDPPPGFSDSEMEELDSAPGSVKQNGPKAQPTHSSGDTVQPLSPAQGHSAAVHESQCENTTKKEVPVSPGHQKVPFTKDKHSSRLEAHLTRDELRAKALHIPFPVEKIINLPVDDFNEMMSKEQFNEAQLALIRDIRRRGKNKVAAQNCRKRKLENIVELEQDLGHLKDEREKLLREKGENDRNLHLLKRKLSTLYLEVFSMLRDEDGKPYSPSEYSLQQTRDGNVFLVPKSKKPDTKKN
Briefly: Induction of Nrf2 translocation in nucleus of rat PC12 cells at 5 uM after 6 hrs by DAPI staining-based fluorescence microscopic method. Format: cell-based. The method in brief:
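PC12 cells on coverslips treated with 5 µM compound for 6 h. Fixed in 4% paraformaldehyde (20 min, 4 °C), permeabilised with 1% Triton X-100, blocked with 1% BSA. Anti-Nrf2 (1:300) overnight at 4 °C, then PE-labelled secondary (1:300) 1 h in the dark. DAPI counterstain, imaged by fluorescence microscopy.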

Data set [3] concerns PC-12. The data set is described as follows: Cytotoxicity against rat PC12 cells assessed as decrease in cell viability at 5 uM after 72 hrs by MTT assay. The note with it: pc-12, 72 h. Format: cell-based. A digest of the protocol: (§1)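 PC12 cells at 5×10^3/well, attached overnight. Exposed to 5 µM compound for 24 h or 72 h without H2O2. MTT 4 h at 37 °C, formazan dissolved in DMSO, OD 490 nm. Viability as % of untreated control.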
(In general: Tetrazolium dyes change colour on reduction, which living cells bring about.)

Data set [4] relates to PC-12. Briefly: Cytoprotective activity against H2O2-induced damage in rat PC12 cells assessed as increase in cell viability at 5 uM preincubated for 24 hrs followed by H2O2 challenge measured after 24 hrs by MTT assay. Format: functional, cell-based. A digest of the protocol:
(§2)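 PC12 cells at 5×10^3/well, attached overnight. Pretreated with 5 µM compound for 1 h or 24 h, then 400 µM H2O2 for 24 h. MTT (5 mg/mL) for 4 h at 37 °C, formazan dissolved in DMSO, OD read at 490 nm. Viability given as % of untreated control.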

Data set [5] relates to PC-12. The data set is described as follows: Cytoprotective activity against H2O2-induced damage in rat PC12 cells assessed as increase in cell viability at 5 uM preincubated for 1 hr followed by H2O2 challenge measured after 24 hrs by MTT assay. Format: functional, cell-based. A digest of the protocol: as §2
Data set [6] has as its system PC-12. Briefly: Cytoprotective activity against H2O2-induced damage in rat PC12 cells assessed as decrease in MDA levels preincubated for 1 to 24 hrs followed by H2O2 challenge measured after 16 hrs. Format: functional, cell-based. The method in brief:
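PC12 cells in DMEM with 10% FBS at 37 °C, 5% CO2. Pre-incubated 1 h or 24 h with compound (2.5, 5, 7.5 µM; reference compounds 5 µM), then exposed to 700 µM H2O2 for 16 h. Supernatant taken after centrifugation at 1600 × g for 10 min at 4 °C, and MDA measured with a kit. Mean ± SD, n = 3, one-way ANOVA with Tukey test.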

For data set [7], the system named is Rattus norvegicus. The data set is described as follows: Antiischemic stroke activity in Sprague-Dawley rat middle cerebral artery occlusion-induced ischemia-reperfusion injury model assessed as decrease in neurological score at 0.2 mg/kg, icv as nanoparticle measured after 72 hrs by Longa's method. Format: functional, organism-based. The method in brief: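 Male Sprague-Dawley rats (250-280 g), n = 7 per group. Intracerebroventricular injection of nanoparticle formulation 0.2 mg/kg 2 h before MCAO. Vehicle was polymer:DMSO:distilled water (50 mg:1 mL:3 mL). Intraluminal thread (about 1.8 cm) via ECA, 2 h occlusion, then 72 h reperfusion. Neurological deficit scored at 72 h on Longa's 0–4 scale. Mean ± SD, n ≥ 6.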

In data set [8] the target is T1, Nuclear factor erythroid 2-related factor 2 (Rattus norvegicus). Briefly: Induction of Nrf2 translocation in nucleus of rat PC12 cells assessed as upregulation of HO-1 protein expression after 24 hrs by Western blot method. Format: cell-based. A digest of the protocol:
(§3)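 PC12 cells treated 24 h at 2.5, 5 or 10 µM; reference compounds at 10 µM. Lysed in ice-cold RIPA, run on 10% SDS-PAGE and transferred to PVDF. Probed with anti-HO-1 (1:300) and GAPDH (1:1000) overnight at 4 °C, then HRP anti-rabbit IgG 1 h. Mean ± SD, n = 3, one-way ANOVA with Tukey test.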
(In general: In western blotting, separated proteins are transferred to a membrane and probed.)

Data set [9] has as its system PC-12. Briefly: Cytoprotective activity against H2O2-induced damage in rat PC12 cells assessed as decrease in ROS accumulation at 5 uM preincubated for 1 to 24 hrs followed by H2O2 challenge measured after 3 hrs by DCFH-DA dye-based flow cytometric method. Format: functional, cell-based. A digest of the protocol: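 PC12 cells seeded at 3 × 10^5/mL and attached overnight. Pre-incubated 1 h or 24 h with 5 µM compound, then H2O2 for 3 h. Loaded with DCFH-DA at 37 °C for 30 min, detached enzymatically, washed in PBS, filtered and analysed by flow cytometry. Mean ± SD, n = 3.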
(Flow cytometry measures light scatter and fluorescence of single cells or particles in a stream.)

The subject of data set [10] is PC-12. The data set is described as follows: Cytotoxicity against rat PC12 cells assessed as decrease in cell viability at 5 uM after 24 hrs by MTT assay. Format: cell-based. The note with it: pc-12, 24 h. A digest of the protocol: as §1
Data set [11] addresses T1, Nuclear factor erythroid 2-related factor 2 (Rattus norvegicus). The data set is described as follows: Induction of Nrf2 translocation in nucleus of rat PC12 cells assessed as upregulation of HO-1 protein expression at 5 uM after 24 hrs by Western blot method.
A short description of data set [12]: Antioxidant activity assessed as DPPH radical scavenging activity at 20 mg/ml after 30 mins. Format: functional. The method in brief:
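Samples were 20 mg/mL solutions in ethanol, mixed with 0.15 mM ethanolic DPPH (80 µL sample plus 120 µL DPPH). Mixtures were incubated 30 min at 25 °C and absorbance read at 517 nm. Ethanol plus DPPH served as the control. % scavenging = [1-(Ai-Aj)/Ac]×100. Run in triplicate.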

In data set [13] the test system is PC-12. The data set is described as follows: Cytoprotective activity against H2O2-induced damage in rat PC12 cells assessed as increase in cell viability preincubated for 1 to 24 hrs followed by H2O2 challenge measured after 24 hrs by MTT assay. Format: functional, cell-based. The method in brief: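 PC12 cells at 5×10^3/well, attached overnight. Pretreated 1 h or 24 h at 2.5, 5 or 7.5 µM, then 400 µM H2O2 for 24 h. MTT 4 h at 37 °C, DMSO solubilisation, OD 490 nm. Viability as % of control. Mean ± SD, n = 3, one-way ANOVA with Tukey test.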

For data set [14], the target named is T1, Nuclear factor erythroid 2-related factor 2 (Rattus norvegicus). The data set is described as follows: Induction of Nrf2 translocation in nucleus of rat PC12 cells assessed as upregulation of HO-1 protein expression at 10 uM after 24 hrs by Western blot method. Format: cell-based. The method in brief:
as §3

Activity calls are given as the source filed them. The rule behind the calls is not given here.

With `O=C1C(=Cc2ccc(O)c(O)c2)CC/C1=C\c1ccc(O)c(O)c1`, the outcome (in the data set with Rattus norvegicus [1]; in data set [2]; with PC-12 [4]; in the data set on PC-12 [5]; in the data set with Rattus norvegicus [7]; in the data set on PC-12 [9]) was Active. Moreover, in [12], the outcome was Active. Besides, the Activity result in the data set with PC-12 [3] is “Toxic”; in the data set with PC-12 [6] it was “Dose-dependent effect”; in data set [8], “Dose-dependent effect”; with PC-12 [10], “Non-Toxic”; in the data set with PC-12 [13], “Dose-dependent effect”. Also, the outcome in [11] was inactive.
For the molecule `O=C1/C(=C/c2ccc(O)c(O)c2)CN(Cc2ccccc2)C/C1=C\c1ccc(O)c(O)c1`, the outcome (with PC-12 [5]; in data set [12]) was Active.
For the molecule `O=C1/C(=C/c2ccc(O)c(O)c2)CSC/C1=C\c1ccc(O)c(O)c1`, the result (in the data set on PC-12 [5]; in [12]) was Active.
Consider `O=C1/C(=C/c2ccc(O)c(O)c2)CNC/C1=C\c1ccc(O)c(O)c1`, for which the values for the Activity entry in the data set on PC-12 [3] and with PC-12 [10] were “Toxic” and “Non-Toxic”, respectively. Also, the result (in the data set with PC-12 [4]; in the data set with PC-12 [5]; in data set [12]) was Active.
As for `CC1=NN(c2ccccc2)C(=O)C1`, the outcome with Rattus norvegicus [1] and with Rattus norvegicus [7] was Active.
Turning to `C[C@H](Cc1ccc(O)c(O)c1)[C@@H](C)Cc1ccc(O)c(O)c1`, the result (in [2]; in the data set on PC-12 [5]; in data set [14]; in data set [12]) was Active.
`CCCN1C/C(=C\c2ccc(O)c(O)c2)C(=O)/C(=C/c2ccc(O)c(O)c2)C1`: the result (with PC-12 [5]; in [12]) was Active.
In the case of `O=C1/C(=C/c2ccc(O)c(O)c2)CN(CCc2ccccc2)C/C1=C\c1ccc(O)c(O)c1`, the result (with PC-12 [5]; in [12]) was Active.
For the molecule `O=C1/C(=C/c2ccc(O)c(O)c2)CN(C(=O)OCc2ccccc2)C/C1=C\c1ccc(O)c(O)c1`, the result (with PC-12 [5]; in data set [12]) was Active.
In the case of `O=C1/C(=C/c2ccc(O)c(O)c2)COC/C1=C\c1ccc(O)c(O)c1`, the Activity entry is given as “Toxic” in the data set on PC-12 [3] and “Non-Toxic” in the data set with PC-12 [10]. In addition, the result (with PC-12 [4]; in the data set with PC-12 [5]; in data set [12]) was Active.
In the case of `O=C1/C(=C/c2ccc(O)c(O)c2)CN(C2CC2)C/C1=C\c1ccc(O)c(O)c1`, the result (in the data set with PC-12 [5]; in data set [12]) was Active.
`CCOC(=O)N1C/C(=C\c2ccc(O)c(O)c2)C(=O)/C(=C/c2ccc(O)c(O)c2)C1`: the result (with PC-12 [5]; in [12]) was Active.
`CN1C/C(=C\c2ccc(O)c(O)c2)C(=O)/C(=C/c2ccc(O)c(O)c2)C1`: the outcome (in the data set with PC-12 [5]; in data set [12]) was Active.
For `O=C1C(=Cc2ccc(O)c(O)c2)CCC/C1=C\c1ccc(O)c(O)c1`, the result (with PC-12 [5]; in [12]) was Active.
As for `CC(C)(C)c1cc(O)ccc1O`, the outcome in data set [2] and in [14] was Active.
